# KCNK3 block = human KCNK3 channel inhibition, primary screen | AID 602410 | O14649 | CHO-KCNK3 thallium flux, FluxOR fluorescence; hits give low values | 340,000 compounds, 0.84% hits | B-score at 10 µM;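 active = B-score under library mean minus 4 SD, starting fluorescence ratio at most library mean plus 5 SD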;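 also: more negative B-score means stronger inhibition of thallium flux through KCNK3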
# KCNQ1 pot = potentiators or activators of human KCNQ1 potassium channel | P51787 | CHO-K1 KCNQ1, thallium flux FluxOR fluorescence; hits give high values | B-score at 10 µM | 310,000 compounds, 0.35% hits;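 active = fluorescence ratio B-score, a plate-corrected score, at least three library SD, with initial intensity B-score within 5 SD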
#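 Test system: CHO-K1 cells stably expressing KCNQ1 / Medium: assay buffer / Also added: depolarizing K+/Tl+ stimulus, K2SO4 and Tl2SO4 each 12.5 mM in 5x stock / Incubation: 90 min dye loading and 20 min compound exposure, both at room temperature / Signal: thallium influx via FluxOR fluorescence, kinetic imaging / Evaluation: B score of baseline-normalized fluorescence ratio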
# hERG protect = compounds protecting human hERG from proarrhythmic drug block | Q12809 | CHO-hERG, FluxOR thallium flux, dofetilide IC70 present | activation (rescue from dofetilide block), less the hit threshold, % at 10 µM | 310,000 compounds, 0.51% hits | AID 1511;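 active = activation above the mean of controls blocked by dofetilide plus 5 SD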;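 also: thallium influx through hERG after potassium depolarization seen as dye fluorescence rise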
# KCNQ1 block = blocks the human KCNQ1 potassium channel | B-score at 10 µM | CHO-K1 KCNQ1, FluxOR thallium flux fluorescence; hits give high values | P51787 | 310,000 compounds, 1.3% hits;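 active = compounds whose thallium flux B-score, printed positive for inhibition, exceeds three library SD while starting fluorescence stays within three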;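 also: channel opened by potassium depolarization with thallium stimulus after 20 min compound exposure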
# PHOSPHO1 inh = inhibitors of human PHOSPHO1 phosphatase. 290,000 compounds, 1.1% hits. recombinant PHOSPHO1, absorbance phosphatase assay. inhibition, % at 13.3 µM. Q8TCT1; in the data active = inhibition above about 60%
# Target sequence (Q8TCT1 whole entry, looked up): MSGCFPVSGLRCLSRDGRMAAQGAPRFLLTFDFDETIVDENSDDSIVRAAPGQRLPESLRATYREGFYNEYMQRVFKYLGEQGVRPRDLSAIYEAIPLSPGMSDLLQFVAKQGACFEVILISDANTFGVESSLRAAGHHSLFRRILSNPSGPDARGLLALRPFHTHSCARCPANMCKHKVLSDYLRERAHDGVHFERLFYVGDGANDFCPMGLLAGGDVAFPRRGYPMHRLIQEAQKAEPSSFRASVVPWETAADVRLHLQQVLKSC
# KCNK9 block = inhibitors of human KCNK9 two-pore domain potassium channel; HEK293 KCNK9, FluxOR thallium flux fluorescence; hits give low values; Q9NPC2; B-score at 10 µM; 310,000 compounds, 1.2% hits; AID 488922;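 active = ratio B-score over 3 SD below the library mean, with starting fluorescence within 5 SD of its mean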;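 also: negative B-score means less thallium flux so channel inhibition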
# The depositor's hits bear a star; i = inactive; / = no result shown. Compounds with a hit are over-represented: about 4% of the library has one in this group of screens.
SMILES,KCNK3 block,KCNQ1 pot,hERG protect,KCNQ1 block,PHOSPHO1 inh,KCNK9 block
Cc1ccccc1CS(=O)(=O)c1nnc([C@H](Cc2ccccc2)NC(=O)OC(C)(C)C)o1,i,12*,-15,i,11,i
CC(=O)NN1C(=O)/C(=C\c2ccc(O)cc2)SC1=S,i,i,-5,i,28,i
COC(=O)c1cc(=O)n(CCc2ccc(OC)c(OC)c2)c(=Nc2ccc(F)c(Cl)c2)s1,i,i,-9,i,-7,-7.5*
CCn1c(CSc2nc3ccccc3s2)nnc1SCC(=O)c1ccc(O)cc1O,i,i,-4,i,83*,i
COc1cc(CNc2ccc3[nH]c(=O)[nH]c3c2)ccc1OCc1ccccc1Cl,i,i,-1,i,1,i
CCOC(=O)c1c(N)sn(-c2ccccc2C)c1=S,i,i,-7,i,96*,i
O=C(CCl)c1ccc(Cc2ncc(C(F)(F)F)cc2Cl)s1,i,i,-8,i,77*,i
O=C(CSc1nnc(SCc2ccc(Cl)cc2)s1)N/N=C/c1c[nH]c2ccccc12,i,i,-11,i,-13,i
COc1ccc(NC(=O)c2nc[nH]c2C(=O)NCc2ccccc2)cc1,i,i,-8,i,/,i
CC(=O)Nc1nc(-c2ccc3c(c2)CC(C)N3C(=O)C2CC2)c(C)s1 (centres undefined),i,i,-6,i,32,i
O=C(NC(Cc1ccccc1)C(=O)O)NC12CC3CC(CC(C3)C1)C2 (centres undefined),i,i,-4,i,/,i
CCOC(=O)c1sc(NC(=O)CSc2n[nH]c(-c3ccncc3)n2)c(C#N)c1C,i,i,1,i,26,i
O=C1OCCC1Sc1nc2ccccc2c(=O)n1Cc1ccc(F)cc1 (centres undefined),i,11*,9.9*,i,-5,i
COc1ccc(Cl)cc1Nc1nc(-c2sc(NC(=O)C(C)(C)C)nc2C)cs1,i,i,-5,i,101*,i
COc1ccccc1NC(CC(=O)c1ccccc1)C(=O)OCC(=O)c1ccc(F)cc1 (centres undefined),i,i,-15,i,-15,i
CC(NC(=O)CN(C)CC(=O)Nc1ccc(Cl)cc1)c1ccc(F)cc1 (centres undefined),i,/,/,/,/,/
Cc1cc(Cl)n2c(nc3cc(F)c(F)cc32)c1C#N,i,i,-12,i,-13,i
Cn1cc([N+](=O)[O-])c(C(=O)Nc2cc(Oc3ccccc3)cc([N+](=O)[O-])c2)n1,i,i,-3,i,-22,i
C=CCn1c(SCc2ccc(C(=O)Nc3nccs3)cc2)nnc1-c1ccc(C)c(Cl)c1,i,i,-7,i,-31,-7.2*
Cc1ccc(/C=C2\C(=O)ON=C2c2ccccc2)o1,i,i,-4,i,4,i
CCCCNC(=O)CNC(=S)N(Cc1ccc(C)cc1)Cc1ccco1,i,i,-1,i,-1,i
COc1cc(/C=C2\SC(=O)N(c3ccccc3Cl)C2=O)cc([N+](=O)[O-])c1O,i,i,-11,10*,25,i
C/C(=N\NC(=O)c1ccc(-c2ccccc2)cc1)c1cccc(N)c1,i,i,-13,i,1,i
COc1cccc(C=N[C@@H](CO)[C@@H](O)c2ccc([N+](=O)[O-])cc2)c1O,i,i,-7,i,8,i
C=CCNC(=S)Nc1sc2c(c1C(=O)OCC)CC(C(C)C)OC2 (centres undefined),i,48*,-1,i,10,i
SMILES,KCNK3 block,KCNQ1 pot,hERG protect,KCNQ1 block,PHOSPHO1 inh,KCNK9 block
CC(C)(C)NC(=O)C(=O)NNC(=O)c1ccc(C(C)(C)C)cc1,i,20*,15*,i,9,i
O=C(Nc1ccc(F)cc1F)NC1CCCCCCC1,i,i,-11,i,61*,i
Fc1ccc(-c2n[nH]c(=S)n2CC2CCCO2)cc1 (centres undefined),i,i,-1,i,88*,i
CC(=O)NC(=S)Nc1ccc(NC(=O)COc2ccc(Cl)cc2Cl)cc1,i,i,-17,i,18,i
[O-]/C(=C(\C(=S)Nc1cccc2ccccc12)[n+]1ccccc1)c1ccc2c(c1)OCCO2,i,i,-9,i,85*,i
Cn1nnnc1Sc1ncnc2scc(-c3ccc(-c4ccccc4)cc3)c12,i,/,/,/,/,/
CCOC(=O)c1ccc(N2C(=O)C(O)=C(C(C)=O)C2c2ccccn2)cc1 (centres undefined),i,i,-9,i,-18,i
CCOc1ccc(CN(C(=O)c2cc3ccccc3oc2=O)C2CCS(=O)(=O)C2)cc1 (centres undefined),i,i,-11,i,56,i
CCOC(=O)C1(C)/C(=N/Nc2ccccc2)C(=O)C(=O)N1c1ccccc1 (centres undefined),i,i,-6,i,99*,i
COc1ccc(OCC(O)CNC(=O)Nc2ccccc2)cc1 (centres undefined),i,i,-3,i,8,i
COc1cccc(NC(=O)C(C)N2C(=O)c3ccccc3C2=O)c1 (centres undefined),i,i,-9,i,34,i
CCOC(=O)C1CCN(S(=O)(=O)c2c(Cl)ccc3nonc23)CC1,i,9*,-19,i,-2,i
COCCn1c(SCC(=O)c2ccccc2)nc2ccccc2c1=O,i,i,-6,i,-9,i
CCC(C)(C)NC(=O)C(c1ccc(OC)cc1)N(C(=O)CCC(=O)Nc1cc(C)on1)c1cccc(F)c1 (centres undefined),i,i,-4,i,32,i
COc1ccccc1CN1CC(C(=O)N(C)CCc2nc3ccc(F)cc3[nH]2)CCC1=O (centres undefined),i,i,-10,i,64*,i
Oc1cccc(C=NN=C2c3ccccc3-c3ccccc32)c1,-9*,/,/,/,/,/
CCC1(c2ccc(Cl)cc2)NC(=S)N(c2ccccc2)N1 (centres undefined),i,40*,49*,i,-14,i
CCn1cc(/C=C(\NC(=O)c2cc(OC)c(OC)c(OC)c2)C(=O)NCCCN2CCOCC2)c2ccccc21,i,i,-5,i,65*,i
CC(=O)c1ccc(NC(=S)NC(=O)c2c(Cl)c(C)nn2C)cc1,i,11*,-3,i,0,i
CCOc1ccc(NC2=C(Cl)C(=O)N(C3CCCCC3)C2=O)cc1,i,i,-4,i,0,i
CCOc1cc(CNS(=O)(=O)c2ccc3c(c2)CC(=O)N3C)cc(OCC)c1OCC,i,i,-7,i,65*,i
CCCCCCCCN1[C@@H](CC(C)=O)c2cc(C(F)(F)F)ccc2S1(=O)=O,i,56*,-14,i,/,i
N#C/C(=C/c1ccc(Sc2nc3ccccc3[nH]2)o1)c1cccc(Br)c1,-10*,i,-9,i,51,i
COC(=O)Oc1ccc(/C=C/C(=O)OC(C)C)cc1OC(=O)OC,i,i,6.6*,i,-15,i
